Assay results as given in ChEMBL document CHEMBL5058577, “EUbOPEN Chemogenomics Library 2 (Multiplex)” (2022).

Test system: HEK-293T
Assay: Multiplex assay against HEK293T
Format: toxicity, cell-based
Conditions: human
Summary of the method: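 Compound was added to live cells that had been stained at seeding with Hoechst33342, BioTracker Green Microtubule Cytoskeleton Dye, MitoTracker Red and Annexin V Alexa Fluor 680, and imaging followed on a CQ1 microscope at 37°C and 5% CO2. CellPathfinder machine-learning gating divided cells into Hoechst high-intensity objects or normal cells, normal cells into healthy, pyknosed or fragmented nuclei, and pyknosed cells into mitotic or apoptotic. Tubulin, mitochondrial-mass and membrane-permeability phenotypes are per cents of healthy-nucleus cells.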

[1] = 12 h, 1 µM, compound concentration 1 uM, replicate 1
[2] = 12 h, 1 µM, compound concentration 1 uM, replicate 2
[3] = 12 h, 10 µM, compound concentration 10 uM, replicate 1
[4] = 12 h, 10 µM, compound concentration 10 uM, replicate 2
[5] = 24 h, 1 µM, compound concentration 1 uM, replicate 1
[6] = 24 h, 1 µM, compound concentration 1 uM, replicate 2
[7] = 24 h, 10 µM, compound concentration 10 uM, replicate 1
[8] = 24 h, 10 µM, compound concentration 10 uM, replicate 2
[9] = 48 h, 1 µM, compound concentration 1 uM, replicate 1
[10] = 48 h, 1 µM, compound concentration 1 uM, replicate 2
[11] = 48 h, 10 µM, compound concentration 10 uM, replicate 1
[12] = 48 h, 10 µM, compound concentration 10 uM, replicate 2

## CC(C)(O)C(=O)N1CCN(c2ccc(C(F)(F)F)c(C3=C(c4c[nH]c5ccccc45)C(=O)NC3=O)c2)CC1
[1]
  Population Apoptotic (%): 33%
  Population Fragmented Nuclei (%): 4%
  Population Healthy Nuclei (%): 78%
  Population Hoechst High Intensity Objects (%): 8%
  Population Membrane Permeable-Phenotype (%): 0%
  Population Mitochondria Different-Phenotype (%): 43%
  Population Mitotic Cells (%): 66%
  Population Normal (%): 91%
  Population Pyknosed Nuclei (%): 16%
  Population Tubulin-Different-Phenotype (%): 28%
  Total Cell Count: 381
[2]
  Population Apoptotic (%): 46%
  Population Fragmented Nuclei (%): 5%
  Population Healthy Nuclei (%): 76%
  Population Hoechst High Intensity Objects (%): 7%
  Population Mitochondria Different-Phenotype (%): 58%
  Population Mitotic Cells (%): 53%
  Population Normal (%): 92%
  Population Pyknosed Nuclei (%): 17%
  Population Tubulin-Different-Phenotype (%): 30%
  Total Cell Count: 293
[3]
  Population Apoptotic (%): 51%
  Population Fragmented Nuclei (%): 4%
  Population Healthy Nuclei (%): 74%
  Population Hoechst High Intensity Objects (%): 10%
  Population Membrane Permeable-Phenotype (%): 0%
  Population Mitochondria Different-Phenotype (%): 61%
  Population Mitotic Cells (%): 48%
  Population Normal (%): 89%
  Population Pyknosed Nuclei (%): 20%
  Population Tubulin-Different-Phenotype (%): 62%
  Total Cell Count: 338
[4]
  Population Apoptotic (%): 72%
  Population Fragmented Nuclei (%): 3%
  Population Healthy Nuclei (%): 75%
  Population Hoechst High Intensity Objects (%): 7%
  Population Mitochondria Different-Phenotype (%): 90%
  Population Mitotic Cells (%): 27%
  Population Normal (%): 92%
  Population Pyknosed Nuclei (%): 21%
  Population Tubulin-Different-Phenotype (%): 63%
  Total Cell Count: 203
[5]
  Population Apoptotic (%): 33%
  Population Fragmented Nuclei (%): 8%
  Population Healthy Nuclei (%): 74%
  Population Hoechst High Intensity Objects (%): 5%
  Population Membrane Permeable-Phenotype (%): 0%
  Population Mitochondria Different-Phenotype (%): 32%
  Population Mitotic Cells (%): 66%
  Population Normal (%): 94%
  Population Pyknosed Nuclei (%): 17%
  Population Tubulin-Different-Phenotype (%): 19%
  Total Cell Count: 469
[6]
  Population Apoptotic (%): 29%
  Population Fragmented Nuclei (%): 5%
  Population Healthy Nuclei (%): 79%
  Population Mitochondria Different-Phenotype (%): 48%
  Population Mitotic Cells (%): 70%
  Population Pyknosed Nuclei (%): 14%
  Total Cell Count: 335
[7]
  Population Apoptotic (%): 45%
  Population Fragmented Nuclei (%): 6%
  Population Healthy Nuclei (%): 71%
  Population Hoechst High Intensity Objects (%): 4%
  Population Membrane Permeable-Phenotype (%): 1%
  Population Mitochondria Different-Phenotype (%): 48%
  Population Mitotic Cells (%): 54%
  Population Normal (%): 95%
  Population Pyknosed Nuclei (%): 22%
  Population Tubulin-Different-Phenotype (%): 43%
  Total Cell Count: 387
[8]
  Population Apoptotic (%): 66%
  Population Fragmented Nuclei (%): 2%
  Population Hoechst High Intensity Objects (%): 7%
  Population Membrane Permeable-Phenotype (%): 0%
  Population Mitochondria Different-Phenotype (%): 84%
  Population Mitotic Cells (%): 34%
  Population Normal (%): 92%
  Population Pyknosed Nuclei (%): 25%
  Population Tubulin-Different-Phenotype (%): 60%
  Total Cell Count: 212
[9]
  Population Apoptotic (%): 25%
  Population Fragmented Nuclei (%): 9%
  Population Healthy Nuclei (%): 79%
  Population Hoechst High Intensity Objects (%): 2%
  Population Membrane Permeable-Phenotype (%): 0%
  Population Mitochondria Different-Phenotype (%): 21%
  Population Mitotic Cells (%): 74%
  Population Normal (%): 97%
  Population Pyknosed Nuclei (%): 10%
  Population Tubulin-Different-Phenotype (%): 14%
  Total Cell Count: 780
[10]
  Population Apoptotic (%): 27%
  Population Fragmented Nuclei (%): 10%
  Population Hoechst High Intensity Objects (%): 5%
  Population Mitochondria Different-Phenotype (%): 29%
  Population Mitotic Cells (%): 72%
  Population Normal (%): 94%
  Population Tubulin-Different-Phenotype (%): 15%
  Total Cell Count: 571
[11]
  Population Apoptotic (%): 54%
  Population Fragmented Nuclei (%): 8%
  Population Healthy Nuclei (%): 71%
  Population Hoechst High Intensity Objects (%): 8%
  Population Membrane Permeable-Phenotype (%): 0%
  Population Mitochondria Different-Phenotype (%): 53%
  Population Mitotic Cells (%): 45%
  Population Normal (%): 91%
  Population Pyknosed Nuclei (%): 19%
  Population Tubulin-Different-Phenotype (%): 25%
  Total Cell Count: 467
[12]
  Population Apoptotic (%): 78%
  Population Fragmented Nuclei (%): 9%
  Population Mitochondria Different-Phenotype (%): 71%
  Population Mitotic Cells (%): 21%
  Population Tubulin-Different-Phenotype (%): 40%
  Total Cell Count: 227
